# Measured values reported in ChEMBL document CHEMBL3085708, “Identification and profiling of 3,5-dimethyl-isoxazole-4-carboxylic acid [2-methyl-4-((2S,3'S)-2-methyl-[1,3']bipyrrolidinyl-1'-yl)phenyl] amide as histamine H(3) receptor antagonist for the treatment of depression” (Bioorg Med Chem Lett, 2013).
# Experiments:
# [1] = tested on: Rattus norvegicus; test: Plasma clearance in Sprague-Dawley rat at 2 mg/kg, iv; type: ADME, organism-based; design: dose 2 mg/kg, route intravenous; settings: in vivo
# Procedure, shortened: (§1)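 Male Sprague-Dawley rats dosed 2 mg/kg iv in saline (0.5 mg/mL) and 10 mg/kg po in 0.5% MC/0.2% Tween80 (1.0 mg/mL); plasma and brain concentrations followed.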
# [2] = Solubility of the compound in form of crystalline free base in gastrointestinal tract simulated media; type: physicochemical
# [3] = target: T1, Histamine H3 receptor (Homo sapiens, UniProt Q9Y5N1); test: Displacement of [3H]-methylhistamine from human histamine H3 receptor transfected in human 293 cells after 1 hr by scintillation counting analysis; type: cell-based
# T1 sequence (Q9Y5N1 whole entry): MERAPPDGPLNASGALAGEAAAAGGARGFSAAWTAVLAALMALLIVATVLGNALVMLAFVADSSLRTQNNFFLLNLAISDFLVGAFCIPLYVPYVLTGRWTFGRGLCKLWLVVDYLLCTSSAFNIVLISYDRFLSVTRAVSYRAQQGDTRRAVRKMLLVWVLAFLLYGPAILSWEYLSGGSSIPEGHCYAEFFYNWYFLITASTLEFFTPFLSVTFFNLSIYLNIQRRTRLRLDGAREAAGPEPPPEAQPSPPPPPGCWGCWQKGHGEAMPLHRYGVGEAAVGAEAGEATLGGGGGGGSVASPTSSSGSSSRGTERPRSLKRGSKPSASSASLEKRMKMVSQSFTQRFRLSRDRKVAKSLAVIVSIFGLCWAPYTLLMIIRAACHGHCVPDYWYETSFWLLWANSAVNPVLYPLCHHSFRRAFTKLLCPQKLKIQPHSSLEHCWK
# [4] = Drug metabolism in mouse liver microsomes; type: ADME, Microsome; settings: read-out: Drug metabolism
# [5] = Drug metabolism in dog plasma at 100 ng/ml after 4 hrs; type: ADME, cell-free, Canis lupus familiaris; settings: read-out: Drug metabolism
# Procedure, shortened: (§2)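 Compound spiked into blank plasma of human, mouse, rat, rabbit, macaque and dog at 100 ng/ml, then incubated in a 37 °C water bath for up to 4 h; percent metabolized reported.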
# [6] = target: Cytochrome P450 2C9 (Homo sapiens, UniProt P11712); test: Inhibition of CYP2C9 (unknown origin) after 4 hrs; type: ADME
# Sequence of Cytochrome P450 2C9 (P11712 whole entry): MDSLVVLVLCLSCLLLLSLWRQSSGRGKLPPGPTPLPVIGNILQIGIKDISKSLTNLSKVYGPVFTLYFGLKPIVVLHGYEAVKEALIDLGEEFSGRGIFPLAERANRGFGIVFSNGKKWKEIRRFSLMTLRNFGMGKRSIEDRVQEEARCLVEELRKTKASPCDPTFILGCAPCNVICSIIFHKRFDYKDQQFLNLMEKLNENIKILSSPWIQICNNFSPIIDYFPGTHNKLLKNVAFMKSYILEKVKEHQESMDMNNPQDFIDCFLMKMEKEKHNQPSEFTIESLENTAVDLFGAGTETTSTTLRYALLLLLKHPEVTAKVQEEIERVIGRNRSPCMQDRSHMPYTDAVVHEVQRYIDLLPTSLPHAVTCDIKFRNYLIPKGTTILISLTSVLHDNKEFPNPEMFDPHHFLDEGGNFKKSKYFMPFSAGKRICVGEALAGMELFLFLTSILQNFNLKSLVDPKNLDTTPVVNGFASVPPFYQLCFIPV
# [7] = target: Sigma non-opioid intracellular receptor 1 (Homo sapiens) (UniProt Q99720); test: Inhibition of sigma-1 receptor (unknown origin) at 10 uM relative to control
# Sequence of Sigma non-opioid intracellular receptor 1 (Homo sapiens) (Q99720 whole entry): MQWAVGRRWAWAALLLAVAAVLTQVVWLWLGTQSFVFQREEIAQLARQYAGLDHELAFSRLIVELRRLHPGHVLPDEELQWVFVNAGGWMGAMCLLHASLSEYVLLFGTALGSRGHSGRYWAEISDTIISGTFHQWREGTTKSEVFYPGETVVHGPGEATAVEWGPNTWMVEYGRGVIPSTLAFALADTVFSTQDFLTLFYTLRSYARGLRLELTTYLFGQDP
# [8] = Mutagenic activity in micronucleus (unknown origin) at 5 to 950 ug/mL in absence of human liver microsomes; type: toxicity
# Procedure, shortened: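 In vitro micronucleus test; concentrations 5 to 950 µg/mL, run with and without metabolic activation by human liver microsomes.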
# [9] = Tmax in Sprague-Dawley rat brain at 10 mg/kg, po; type: ADME, organism-based; design: dose 10 mg/kg, route oral; procedure, shortened: as §1
# [10] = tested on: Mus musculus; test: Toxicity in mouse assessed as effect on social interaction at 30 mg/kg, po; type: organism-based; design: dose 30 mg/kg, route oral; settings: in vivo
# Procedure, shortened: (§3)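 Acute oral group toxicity in mice: behavioural side effects scored (social interaction, motility, preconvulsant signs, convulsions, tremor) after single po doses of 30 and 100 mg/kg.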
# [11] = AUC (0 to infinity) in OF1 mouse plasma at 10 mg/kg, po; type: ADME, organism-based; design: time infinity, dose 10 mg/kg, route oral
# Procedure, shortened: (§4)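 Single-dose PK; male OF1 mice and male Sprague-Dawley rats, 2 mg/kg iv and 10 mg/kg po. Mouse vehicles: iv 50% 1-methyl-2-pyrrolidinone in saline (1.0 mg/mL); po 5% DMSO/0.5% MC/0.2% Tween80 (1.0 mg/mL). Rat vehicles: iv saline (0.5 mg/mL); po 0.5% MC/0.2% Tween80 (1.0 mg/mL). Plasma and brain exposure read as AUC0-∞ and t1/2.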
# [12] = Tmax in OF1 mouse plasma at 10 mg/kg, po; type: ADME, organism-based; design: dose 10 mg/kg, route oral
# Procedure, shortened: (§5)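 Male OF1 mice given 2 mg/kg iv (50% 1-methyl-2-pyrrolidinone in saline, 1.0 mg/mL) and 10 mg/kg po (5% DMSO/0.5% MC/0.2% Tween80, 1.0 mg/mL); plasma and brain exposure measured; B/P ratio from iv AUC.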
# [13] = tested on: Mus musculus; test: Toxicity in mouse assessed as effect on neurological activity at 10 to 30 mg/kg, po by Irwin test; type: organism-based; design: dose 10-30 mg/kg, route oral; settings: in vivo
# Procedure, shortened: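 Irwin exploratory general behaviour study in male mice; single oral doses of 0, 10 and 30 mg/kg; behavioural, neurologic and autonomic effects observed.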
# [14] = Elimination half life in OF1 mouse plasma at 2 mg/kg, iv; type: ADME, organism-based; design: dose 2 mg/kg, route intravenous; settings: read-out: beta t1/2 (converted); procedure, shortened: as §4
# [15] = target: T1, Histamine H3 receptor; test: Inverse agonist activity at human histamine H3 receptor (445 amino acid residues) expressed in CHO cells by CRE-luciferase reporter gene assay; type: functional, cell-based
# [16] = Inhibition of cytochrome P450 (unknown origin) by mechanism-based assay; type: ADME; settings: human
# [17] = tested on: Salmonella typhimurium; test: Genotoxicity in Salmonella typhimurium at 3 to 1000 ug/mL by Ames-2 test; type: toxicity, organism-based; settings: salmonella enterica subsp. enterica serovar typhimurium
# Procedure, shortened: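 Ames II bacterial mutagenicity test over 3 to 1000 µg/mL.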
# [18] = Elimination half life in Sprague-Dawley rat plasma at 10 mg/kg, po; type: ADME, organism-based; design: dose 10 mg/kg, route oral; settings: read-out: beta t1/2 (converted); procedure, shortened: as §4
# [19] = AUC (0 to infinity) in OF1 mouse brain at 2 mg/kg, iv; type: ADME, organism-based; design: time infinity, dose 2 mg/kg, route intravenous; procedure, shortened: as §4
# [20] = Drug metabolism in human plasma at 100 ng/ml after 4 hrs; type: ADME, cell-free; settings: read-out: Drug metabolism; procedure, shortened: as §2
# [21] = Drug metabolism in dog liver microsomes; type: ADME, Canis lupus familiaris; settings: read-out: Drug metabolism
# [22] = Cmax in OF1 mouse brain at 10 mg/kg, po; type: ADME, organism-based; design: dose 10 mg/kg, route oral
# Procedure, shortened: (§6)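 Oral PK at 10 mg/kg po in male OF1 mice (vehicle 5% DMSO/0.5% MC/0.2% Tween80, 1.0 mg/mL) and male Sprague-Dawley rats (vehicle 0.5% MC/0.2% Tween80, 1.0 mg/mL). Cmax and tmax taken from plasma and brain concentration–time profiles.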
# [23] = Drug metabolism in mouse plasma at 100 ng/ml after 4 hrs; type: ADME, cell-free; settings: read-out: Drug metabolism; procedure, shortened: as §2
# [24] = tested on: Mus musculus; test: Toxicity in mouse assessed as effect on convulsion at 30 mg/kg, po; type: organism-based; design: dose 30 mg/kg, route oral; settings: in vivo; procedure, shortened: as §3
# [25] = target: Histamine H3 receptor (Rattus norvegicus, UniProt Q9QYN8); test: Displacement of [3H]-methylhistamine from rat histamine H3 receptor (445 amino acid residues) transfected in human 293 cells after 1 hr by scintillation counting analysis; type: cell-based
# Sequence of Histamine H3 receptor (Rattus norvegicus, UniProt Q9QYN8) (Q9QYN8 whole entry): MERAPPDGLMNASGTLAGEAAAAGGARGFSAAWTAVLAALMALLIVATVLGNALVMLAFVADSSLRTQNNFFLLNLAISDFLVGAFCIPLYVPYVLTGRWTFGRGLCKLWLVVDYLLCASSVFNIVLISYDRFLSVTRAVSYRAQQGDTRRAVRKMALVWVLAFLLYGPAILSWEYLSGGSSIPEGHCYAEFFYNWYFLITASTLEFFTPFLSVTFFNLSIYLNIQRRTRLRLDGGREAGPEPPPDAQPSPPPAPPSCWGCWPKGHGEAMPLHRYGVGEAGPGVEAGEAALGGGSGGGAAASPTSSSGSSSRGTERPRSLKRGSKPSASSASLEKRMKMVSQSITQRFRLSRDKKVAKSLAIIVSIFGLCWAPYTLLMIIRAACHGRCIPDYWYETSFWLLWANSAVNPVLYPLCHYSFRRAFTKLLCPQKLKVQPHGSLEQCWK
# [26] = Oral bioavailability in OF1 mouse at 10 mg/kg; type: ADME, organism-based; settings: in vivo; procedure, shortened: as §5
# [27] = Solubility of the compound in form of crystalline free base in water; type: physicochemical
# [28] = Therapeutic index, ratio for toxicity in mouse to ratio for antidepression-like activity in rat; settings: in vivo, read-out: TI
# [29] = Drug metabolism in rabbit plasma at 100 ng/ml after 4 hrs; type: ADME, cell-free, Oryctolagus cuniculus; settings: read-out: Drug metabolism; procedure, shortened: as §2
# [30] = Ratio of AUC (0 to infinity) in brain to plasma in Sprague-Dawley rat at 2 mg/kg, iv; type: ADME, organism-based; design: dose 2 mg/kg, route intravenous; settings: brain and plasma, read-out: Ratio AUC
# [31] = Drug metabolism in macaque plasma at 100 ng/ml after 4 hrs; type: ADME, cell-free; settings: macaca, read-out: Drug metabolism; procedure, shortened: as §2
# [32] = Volume of distribution in Sprague-Dawley rat at 2 mg/kg, iv; type: ADME, organism-based; design: dose 2 mg/kg, route intravenous; settings: in vivo; procedure, shortened: as §1
# [33] = tested on: Rattus norvegicus; test: Antidepression-like activity in po dosed rat assessed as decrease in immobility time by forced swimming test; type: functional
# Procedure, shortened: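 Rat forced-swim test, immobility time as read-out. Test agent given po in MC/0.6% + H2O at 1, 3 and 10 mg/kg; imipramine reference at 60 mg/kg po.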
# [34] = Cmax in Sprague-Dawley rat plasma at 10 mg/kg, po; type: ADME, organism-based; design: dose 10 mg/kg, route oral; procedure, shortened: as §6
# [35] = Drug metabolism in human liver microsomes; type: ADME; settings: read-out: Drug metabolism
# [36] = Dissociation constant, pKa of the compound; type: physicochemical
smiles,measurement,setting,value
Cc1cc(N2CC[C@H](N3CCC[C@@H]3C)C2)ccc1NC(=O)c1c(C)noc1C,clearance,[1],30 mL/min/kg
same,solubility,[2],> 2000 µg/mL
same,Ki,[3],0.1 nM
same,metabolised,[4],< 5%
same,"metabolised at 4 h, 100 ng/ml",[5],< 5%
same,IC50,[6],> 100000 nM
same,inhibition,[7],73%
same,Activity,[8],Non-toxic
same,Tmax,[9],60 min
same,Activity,[10],Non-toxic
same,AUC(0-inf),[11],1900 ng·h/mL
same,Tmax,[12],10.2 min
same,Activity,[13],Non-toxic
same,half-life,[14],39 min
same,EC50,[15],0.7 nM
same,inhibition (INH),[16],Not Active
same,Activity,[17],Non-toxic
same,half-life,[18],468 min
same,AUC(0-inf),[19],1100 ng·h/mL
same,"metabolised at 4 h, 100 ng/ml",[20],< 5%
same,metabolised,[21],< 5%
same,Cmax,[22],2620 ng/mL
same,"metabolised at 4 h, 100 ng/ml",[23],< 5%
same,Activity,[24],Non-toxic
same,Ki,[25],0.9 nM
same,bioavailability,[26],57%
same,solubility,[27],110 µg/mL
same,selectivity ratio,[28],3
same,"metabolised at 4 h, 100 ng/ml",[29],< 5%
same,Kp,[30],1.1
same,"metabolised at 4 h, 100 ng/ml",[31],< 5%
same,Vd,[32],2.8 L/kg
same,Activity,[33],Dose-dependent effect
same,minimal effective dose,[33]; read-out: MED,10 mg/kg
same,Cmax,[34],749 ng/mL
same,metabolised,[35],< 5%
same,pKa,[36],10.1
